High-throughput results (PubChem)
Only some compounds are listed: those with a hit (about 2% of all), similar ones and a draw of the others.
FXN GAA850 act – frataxin GAA850 promoter activation; HEK293 lucGAA850 FXN promoter luciferase reporter, 24 h; percent of 10 µM SAHA response; activation, % at 6 µM; 0.56% of 360,000 active;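 active = activation above the average of all compounds screened plus 3 SD, cutoff fixed separately per campaign, cut at about 7.5% in these data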;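 note: 0% = DMSO wells and 100% = 10 µM SAHA wells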
NR2E3 ag-1 – activates human NR2E3 receptor; Q9Y5X4; CHO-S Gal4-NCOR/VP16-NR2E3 two-hybrid, luciferase; inhibition of corepressor binding, % at 3.98 µM; 0.35% of 360,000 active;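 active = inhibition above the mean of all tested compounds plus 3 SD, cut at about 70% in these data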;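 note: 0% = DMSO with NR2E3 transfected cells and 100% = cells lacking NR2E3 construct; higher means lower luciferase signal from less NR2E3 corepressor binding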
Target sequence (Q9Y5X4 whole entry, looked up, the tested form may be a part): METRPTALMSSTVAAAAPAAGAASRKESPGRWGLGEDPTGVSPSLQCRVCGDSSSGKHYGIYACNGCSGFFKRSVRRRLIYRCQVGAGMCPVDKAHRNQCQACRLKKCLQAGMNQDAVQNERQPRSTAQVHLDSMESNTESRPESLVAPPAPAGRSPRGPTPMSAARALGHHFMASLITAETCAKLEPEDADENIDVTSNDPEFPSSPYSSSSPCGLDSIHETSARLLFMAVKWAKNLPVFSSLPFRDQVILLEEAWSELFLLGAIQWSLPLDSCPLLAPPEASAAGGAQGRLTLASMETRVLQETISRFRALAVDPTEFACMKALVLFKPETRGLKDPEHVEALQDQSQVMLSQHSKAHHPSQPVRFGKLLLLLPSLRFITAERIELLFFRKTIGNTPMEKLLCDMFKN
NR2E3 ag-2 – NR2E3 (human) agonism; inhibition of corepressor binding, % at 4.78 µM; 0.12% of 320,000 active; GST-NR2E3/biotin-RetCOR TR-FRET, 1536-well;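 active = percent inhibition above the cutoff of mean plus 3 SD of all tested compounds, set per screening campaign, cut at about 20% in these data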;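 note: 0% = DMSO wells and 100% = biotin wells as full block of FRET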
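Assay system: NR2E3–RetCOR corepressor complex. Quantity: 1.35 nM GST-NR2E3. Buffer or medium: pH 7.5 Tris-based buffer. Reagent: biotinylated RetCOR corepressor at 7 nM final. Schedule: 5 h at 4 °C. Detection: TR-FRET, emission read at 617 and 671 nm. Replicates: one well per compound, singlicate testing.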
Myeloid diff 2 – compounds promoting myeloid differentiation. calls only at 10 µM. 1% of 360,000 active. ER-HoxA9 myeloid progenitors, lysozyme-GFP differentiation, flow cytometry;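 active = normalized GFP-positive differentiation at or above the plate's own cutoff, the solvent-only control mean plus 3 SD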;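 note: cells exposed to compound for four days before flow analysis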
T cell HTS – T cell immune modulators affecting CD8 T cell-vesicle binding; 2C CD8+ T cell-vesicle binding, flow cytometry; hits give low values; response (vesicle binding), % at 7 µM; 0.068% of 330,000 active;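 active = response, share of CD8 T cells binding vesicles, and their 90th percentile fluorescence all below set limits, cut at about 80% in these data, passing the limit was not always enough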;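 note: values below 100% mean blocked vesicle binding to the CD8+ T cells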
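System: murine 2C transgenic CD8+ T lymphocytes; also added: QL9-loaded Drosophila micro-vesicles; times: binding 1.5 h at 37 °C; measured by: flow cytometry, PE anti-B7-1 (FL2) versus Alexa647 anti-CD8 (FL8), PFA-fixed; control set: Peptide-free naked vesicles (low) and QL9 vesicles with 0.7% DMSO vehicle (high)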
Myeloid diff CP1 – myeloid differentiation induction; shares compounds with Myeloid diff 2; ER-HoxA9 myeloid progenitors, GFP/Mac1 double-positive flow; calls only; 2% of 2,300 active;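 active = share of green or green-and-red cells above 9 and 9% in run 1 or 4 and 3% in run 2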
GFP autofluor – counter-screen for myeloid differentiation promoters: compound fluorescence | shares compounds with Myeloid diff 2 | ER-HoxA9 myeloid progenitors, no estrogen, GFP autofluorescence flow cytometry; vehicle wells 0%, positive control 100% | fluorescence response, % (no concentration beside the values) | 7.4% of 2,300 active | AID 651707;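 active = over 5% cells positive for green fluorescent reporter, or over 2% positive for both it and APC stain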;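 note: range taken on the double positive population between DMSO and positive control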
* = called active by the depositor; i = inactive; u = inconclusive; x = no result shown; + = active, no number.

SMILES	FXN GAA850 act	NR2E3 ag-1	NR2E3 ag-2	Myeloid diff 2	T cell HTS	Myeloid diff CP1	GFP autofluor
CC(C)Oc1ccccc1C1NC(=O)CCC1[N+](=O)[O-] (configuration not stated)	0	-10	2	i	154	i	0
CSc1ccc(CN(C)C(=O)c2ccc(S(=O)(=O)Nc3c(C)n(C)n(-c4ccccc4)c3=O)cc2)cc1	-1	12	x	i	x	x	x
CCCOc1ccc(Cc2nn3c(=O)/c(=C/c4ccco4)sc3nc2=O)cc1	-1	-8	2	i	935	i	0
NNC(=O)COc1ccc(-c2nccc(-c3ccc(F)cc3)n2)cc1	-6	12	0	i	285	i	0
O=[N+]([O-])c1cc([N+](=O)[O-])c2nonc2c1Nc1ccccc1O	3	-30	x	+	167	i	4
COCCCNCCCCOc1ccccc1-c1ccccc1	0	-1	-1	i	64	i	0
CCC[C@H]1CN(Cc2ccccc2)C(=O)[C@@H]1CC(=O)NC	0	-18	x	i	x	x	x
O=C1NC(Cc2ccccc2)c2nc3ccc(Br)cc3c(=O)n2-c2cc(Cl)ccc21 (configuration not stated)	x	x	x	x	366	x	x
COc1ccc2nc(C)cc(SCC(NC(C)=O)C(=O)OC(C)C)c2c1 (configuration not stated)	1	-19	1	i	703	x	x
O=C(OCC(O)C(O)C(O)C(SCc1ccccc1)SCc1ccccc1)c1ccccc1 (configuration not stated)	0	-20	x	i	x	x	x
COc1ccc(CC(=O)Nc2ccc(S(=O)(=O)Nc3ncccn3)cc2)cc1	1	-42	3	+	147	i	1
Cc1ccc(N/C(N)=N/c2nc(C)cc(C)n2)cc1	0	-9	-3	i	428	x	x
Cc1ccc(-n2c(O)c(C=Nc3ccccc3-c3n[nH]c(=S)[nH]c3=O)c3ccccc3c2=O)cc1C	0	-10	x	i	x	i	0
N#C/C(=C\c1ccc(-c2ccc([N+](=O)[O-])cc2)o1)C(=O)Nc1nc(-c2cccs2)cs1	2	-23	-1	+	198	i	0
Cc1csc(=O)n1CCC(=O)OCC(=O)c1c(N)n(CC(C)C)c(=O)n(C)c1=O	1	8	2	i	365	x	x
Cc1cc(C)c(NN=c2c(=O)c3ccccc3c2=O)c(C)c1	3	12	5	+	387	i	0
COc1cccc(-c2ccc(NC(=O)C3CCCN(Cc4cccc(C)n4)C3)cc2)c1 (configuration not stated)	-3	-24	x	i	x	i	0
CCN(CCO)CC1CCCC2CCCCC21 (configuration not stated)	x	8	x	i	x	x	x
COc1ccc(CCc2nnc(NS(C)(=O)=O)s2)cc1	1	-23	x	i	283	x	x
O=C(O)CCCN1C(=O)/C(=C\c2ccc(-c3nc4ccccc4s3)o2)SC1=S	0	-17	-1	+	279	i	0
CCOc1ccc(CN2C(=O)c3ccccc3C2=O)cc1C(=O)NC1CC(C)(C)NC(C)(C)C1	0	1	2	i	223	i	98*
COc1ccccc1N1C(=O)S/C(=C\c2ccc(C)s2)C1=O	3	-79	5	i	228	i	2
CC1CCN(CCc2nc3cc(NC(=O)COc4ccc(Cl)cc4)ccc3n2C)CC1	3	4	0	u	485	x	x
O=C(COc1ccc2ccc(=O)oc2c1)NC1CCCC1	1	18	-5	+	261	i	0
Cc1ccc(S(=O)(=O)/N=C(\N)Nc2nc(C)c3cc(C)c(C)cc3n2)cc1	1	-29	1	i	317	i	0
